Assay results published in article PMC3288193 (Clinical Immunology (Orlando, Fla.), 2011).

Experiments:
[1] = test system: purified Class II molecules (DRB1*0101, DRB1*0301, DRB1*0401, DRB1*0701, DRB1*1501); test: Competition-based class II HLA binding assay; set-up: species or system human; settings: test peptide 100 μM; average of 5 DRB1 alleles; Fig. 2
Outline: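 Non-biotinylated test peptides (HPLC-purified ≥80%) at 100 μM competed against biotinylated standard peptide (0.1 μM) for purified class II molecules (50 nM), 24 h at 37°C. Complexes were captured on ELISA plates with pan anti-class II L243, then incubated with europium-streptavidin for 1 h at RT, developed 15–20 min, and read by TRF. Triplicates. Percent inhibition per allele was averaged across five alleles.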

[2] = test system: LN cells of hemophilic FVIII KO E16 mice (H-2b); test: T cell proliferation of LN cells from peptide-immunized E16 mice; assay type: in vivo, mouse; settings: LN cells stimulated with 2191 in presence of competitor ORG peptides over a range of concentrations, Appendix Fig. 1
[3] = test system: LN cells of HLA-DR4 (DRB1*0401) transgenic mice; test: T cell proliferation of LN cells from peptide-immunized DR4 mice; assay type: in vivo, mouse; settings: DR4 mice immunized with mixture of 2231-M1, -M2, -M3, 3 μg each in CFA; Fig. 5C
Outline: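 Mixed peptides (3 μg each in CFA) were injected subcutaneously via hind footpad and tail base. After two weeks, pooled draining inguinal/popliteal LN cells (0.5×10^6/well) were stimulated 48 h with ORG or MOD peptides (0, 1, 3, 10 μg/ml) in RPMI 1640 with 2% FBS and 0.5% hemophilic mouse serum. Cells were pulsed with 1 μCi [3H]-thymidine for 16–20 h and beta-counted. Results are background-subtracted ΔCPM, mean ± SEM of triplicates.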

effect of modification on average HLA binding versus ORG peptide [1]	HLA binding, average across HLA alleles (rank among ORG peptides) [1]	Substance	effect of competitor ORG peptides on 2191-O-specific proliferation [2]	de novo immunogenicity of MOD peptides (T cell proliferation) [3]
only moderately reduced binding		2191-M1: modified (MOD) version of 2191-O with one substitution, F2196G (TASSYGTNMFATWSPSKARL)		
	bound strongest	2191-O: original (ORG) human FVIII C2 domain epitope cluster peptide, amino acid positions 2191–2210 (TASSYFTNMFATWSPSKARL)	not affected by the presence of competitor ORG peptides	
lower HLA binding		2231-M1: modified (MOD) version of 2231-O with F2234G mutation (QVDGQKTMKVTGVTTQGVKSL)		significantly lower
